Assay results: ChEMBL document CHEMBL1165943, “Design and synthesis of new anticancer pyrimidines with multiple-kinase inhibitory effect” (Bioorg Med Chem, 2010)
Active and inactive are the calls of the source. No cut-off for these calls is given here.

Tests used:
IGROV-1 = assay: Cytotoxicity against human IGROV1 cells assessed as cell growth at 1 uM after 48 hrs by sulforhodamine B assay; type: functional; conditions: IGROV-1, 48 h, read-out: Activity
HT-29 [1] = assay: Cytotoxicity against human HT-29 cells assessed as cell growth at 0.001 uM after 48 hrs by sulforhodamine B assay; type: functional; conditions: HT-29, 48 h, read-out: Activity
SNB-19 [2] = assay: Cytotoxicity against human SNB19 cells assessed as cell growth at 100 nM after 48 hrs by sulforhodamine B assay; type: functional; conditions: SNB-19, 48 h, read-out: Activity
NCI-H322M = assay: Cytotoxicity against human NCI-H322M cells assessed as cell growth at 0.01 uM after 48 hrs by sulforhodamine B assay; type: functional; conditions: read-out: Activity
UACC-62 [3] = assay: Growth inhibition of human UACC62 cells after 48 hrs by sulforhodamine B assay; type: functional, cell-based; conditions: UACC-62, 48 h
In short: (§1)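 Cells grown in RPMI 1640 with 5% FBS and 2 mM L-glutamine, seeded at 5,000–40,000 cells/well according to doubling time. After 24 h, time-zero plates are TCA-fixed. Five concentrations (10-fold or ½log dilutions, DMSO stocks) are applied for 48 h at 37 °C, 5% CO₂. Cells are TCA-fixed, SRB-stained and read at 515 nm. IC₅₀ is taken from [(Ti−Tz)/(C−Tz)]×100 = 50.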

A549 [4] = assay: Cytotoxicity against human A549 cells assessed as cell growth at 1 uM after 48 hrs by sulforhodamine B assay; type: functional; conditions: A549, 48 h, read-out: Activity
In short: (§2)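 Cells grown in RPMI 1640 with 5% FBS and 2 mM L-glutamine, seeded at 5,000–40,000 cells/well by doubling time. Time-zero plates TCA-fixed after 24 h. Five concentrations (10-fold or half-log dilutions from DMSO stock) added; 48 h at 37 °C, 5% CO2. Cold TCA fixation (final 10%, 60 min, 4 °C), 0.4% SRB stain, dye solubilized in 10 mM trizma base, A515.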

ACHN [5] = assay: Cytotoxicity against human ACHN cells assessed as cell growth at 0.01 uM after 48 hrs by sulforhodamine B assay; type: functional; conditions: read-out: Activity; in short: as §2
HCT-116 = assay: Cytotoxicity against human HCT116 cells assessed as cell growth at 100 nM after 48 hrs by sulforhodamine B assay; type: functional; conditions: HCT-116, 48 h, read-out: Activity
ACHN [6] = assay: Growth inhibition of human ACHN cells after 48 hrs by sulforhodamine B assay; type: functional, cell-based
In short: (§3)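 Five-dose SRB assay. Cells in RPMI 1640 with 5% FBS and 2 mM L-glutamine were seeded at 5,000–40,000 cells/well, with a TCA-fixed time-zero plate (Tz) taken at 24 h. Compound stocks were in DMSO, serially diluted 10-fold or ½-log to five concentrations, and incubated 48 h at 37 °C. Plates were stained with SRB and read at 515 nm. IC₅₀ was taken where [(Ti−Tz)/(C−Tz)]×100 = 50.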

HOP-92 = assay: Growth inhibition of human HOP92 cells after 48 hrs by sulforhodamine B assay; type: functional, cell-based; in short: as §1
CAKI-1 [7] = assay: Cytotoxicity against human Caki1 cells assessed as cell growth at 10 uM after 48 hrs by sulforhodamine B assay; type: functional; conditions: CAKI-1, 48 h, read-out: Activity; in short: as §2
CAKI-1 [8] = assay: Cytotoxicity against human Caki1 cells assessed as cell growth at 0.001 uM after 48 hrs by sulforhodamine B assay; type: functional; conditions: CAKI-1, 48 h, read-out: Activity; in short: as §2
SF-268 [9] = assay: Cytotoxicity against human SF268 cells assessed as cell growth at 1 uM after 48 hrs by sulforhodamine B assay; type: functional; conditions: SF-268, 48 h, read-out: Activity
SW-620 = assay: Cytotoxicity against human SW620 cells assessed as cell growth at 1 uM after 48 hrs by sulforhodamine B assay; type: functional; conditions: SW-620, 48 h, read-out: Activity
A549 [10] = assay: Cytotoxicity against human A549 cells assessed as cell growth at 10 uM after 48 hrs by sulforhodamine B assay; type: functional; conditions: A549, 48 h, read-out: Activity; in short: as §2
T47D = assay: Cytotoxicity against human T47D cells assessed as cell growth at 0.001 uM after 48 hrs by sulforhodamine B assay; type: functional; conditions: read-out: Activity
UACC-62 [11] = assay: Cytotoxicity against human UACC62 cells assessed as cell growth at 100 nM after 48 hrs by sulforhodamine B assay; type: functional; conditions: UACC-62, 48 h, read-out: Activity
COLO 205 = assay: Growth inhibition of human COLO205 cells after 48 hrs by sulforhodamine B assay; type: functional, cell-based; conditions: COLO 205, 48 h; for CC50: read-out: LC50 (the source's name); in short: as §3
NCI/ADR-RES = assay: Cytotoxicity against human NCI/ADR-RES cells assessed as cell growth at 0.01 uM after 48 hrs by sulforhodamine B assay; type: functional; conditions: read-out: Activity
HT-29 [12] = assay: Cytotoxicity against human HT-29 cells assessed as cell growth at 10 uM after 48 hrs by sulforhodamine B assay; type: functional; conditions: HT-29, 48 h, read-out: Activity
MDA-MB-435 = assay: Cytotoxicity against human MDA-MB-435 cells assessed as cell growth at 100 nM after 48 hrs by sulforhodamine B assay; type: functional; conditions: MDA-MB-435, 48 h, read-out: Activity
SK-MEL-5 = assay: Cytotoxicity against human SK-MEL-5 cells assessed as cell growth at 0.001 uM after 48 hrs by sulforhodamine B assay; type: functional; conditions: SK-MEL-5, 48 h, read-out: Activity
SNB-19 [13] = assay: Cytotoxicity against human SNB19 cells assessed as cell growth at 10 uM after 48 hrs by sulforhodamine B assay; type: functional; conditions: SNB-19, 48 h, read-out: Activity
SF-268 [14] = assay: Cytotoxicity against human SF268 cells assessed as cell growth at 10 uM after 48 hrs by sulforhodamine B assay; type: functional; conditions: SF-268, 48 h, read-out: Activity
K562 = assay: Growth inhibition of human K562 cells after 48 hrs by sulforhodamine B assay; type: functional, cell-based; conditions: for CC50: read-out: LC50 (the source's name); in short: as §1
CAKI-1 [15] = assay: Cytotoxicity against human Caki1 cells assessed as cell growth at 0.01 uM after 48 hrs by sulforhodamine B assay; type: functional; conditions: CAKI-1, 48 h, read-out: Activity; in short: as §2
A498 = assay: Cytotoxicity against human A498 cells assessed as cell growth at 10 uM after 48 hrs by sulforhodamine B assay; type: functional; conditions: A498, 48 h, read-out: Activity; in short: as §2
NCI-H522 = assay: Cytotoxicity against human NCI-H522 cells assessed as cell growth at 10 uM after 48 hrs by sulforhodamine B assay; type: functional; conditions: NCI-H522, 48 h, read-out: Activity
M14 = assay: Cytotoxicity against human M14 cells assessed as cell growth at 10 uM after 48 hrs by sulforhodamine B assay; type: functional; conditions: M14, 48 h, read-out: Activity
OVCAR-8 = assay: Cytotoxicity against human OVCAR8 cells assessed as cell growth at 10 uM after 48 hrs by sulforhodamine B assay; type: functional; conditions: OVCAR-8, 48 h, read-out: Activity

CC(=O)c1ccccc1-c1ccc(-c2ccnc(NC(=O)Nc3cc(N4CCOCC4)cc(C(F)(F)F)c3)n2)cn1
growth at 1 µM (IGROV-1): 40%
growth at 0.001 µM (HT-29 [1]): 103%
growth at 0.1 µM (SNB-19 [2]): 95%
growth at 0.01 µM (NCI-H322M): 108%
GI50 (UACC-62 [3]): > 100 µM
IC50 (UACC-62 [3]): > 100 µM
LC50 (concentration causing 50% net cell kill) (UACC-62 [3]): > 100 µM
TGI (UACC-62 [3]): > 100 µM
growth at 1 µM (A549 [4]): 82%
growth at 0.01 µM (ACHN [5]): 99%
growth at 0.1 µM (HCT-116): 86%
GI50 (ACHN [6]): > 100 µM
IC50 (ACHN [6]): 6.89 µM
LC50 (50% lethal concentration) (ACHN [6]): > 100 µM
TGI (ACHN [6]): > 100 µM
TGI (HOP-92): inactive
GI50 (HOP-92; Homo sapiens, HOP-92, 48 h): 4.29 µM
IC50 (HOP-92; Homo sapiens, HOP-92, 48 h, read-out: IC50): 2.95 µM
CC50 (HOP-92; Homo sapiens, HOP-92, 48 h, read-out: LC50 (the source's name)): > 100 µM
growth at 10 µM (CAKI-1 [7]): 86%
growth at 0.001 µM (CAKI-1 [8]): 97%
growth at 1 µM (SF-268 [9]): 60%
growth at 1 µM (SW-620): 84%
growth at 10 µM (A549 [10]): 74%
growth at 0.001 µM (T47D): 106%
growth at 0.1 µM (UACC-62 [11]): 90%
GI50 (COLO 205): > 63.2 µM
IC50 (COLO 205): > 100 µM
TGI (COLO 205): > 100 µM
CC50 (COLO 205): > 100 µM
growth at 0.01 µM (NCI/ADR-RES): 98%
growth at 10 µM (HT-29 [12]): 91%
growth at 0.1 µM (MDA-MB-435): 92%
growth at 0.001 µM (SK-MEL-5): 99%
growth at 10 µM (SNB-19 [13]): 26%
growth at 10 µM (SF-268 [14]): 44%
GI50 (K562; K562, 48 h): > 100 µM
IC50 (K562; K562, 48 h): > 100 µM
TGI (K562; K562, 48 h): > 100 µM
CC50 (K562; K562, 48 h): > 100 µM
growth at 0.01 µM (CAKI-1 [15]): 92%
growth at 10 µM (A498): 98%
growth at 10 µM (NCI-H522): 40%
growth at 10 µM (M14): 86%
growth at 10 µM (OVCAR-8): 53%

CC(=O)Nc1cccc(-c2ccc(-c3ccnc(NC(=O)Nc4cc(C(F)(F)F)cc(C(F)(F)F)c4)n3)cn2)c1.Cl
growth at 1 µM (IGROV-1): -2%
growth at 0.001 µM (HT-29 [1]): 106%
growth at 0.1 µM (SNB-19 [2]): 90%
growth at 0.01 µM (NCI-H322M): 88%
GI50 (UACC-62 [3]): 2.86 µM
IC50 (UACC-62 [3]): 2.86 µM
LC50 (concentration causing 50% net cell kill) (UACC-62 [3]): 35.7 µM
TGI (UACC-62 [3]): 12.7 µM
growth at 1 µM (A549 [4]): 10%
growth at 0.01 µM (ACHN [5]): 90%
growth at 0.1 µM (HCT-116): 72%
GI50 (ACHN [6]): 3.83 µM
IC50 (ACHN [6]): 3.83 µM
LC50 (50% lethal concentration) (ACHN [6]): 47.1 µM
TGI (ACHN [6]): 15.5 µM
LC50 (HOP-92): inactive
TGI (HOP-92): inactive
IC50 (HOP-92; hop-92): Not Active
growth at 10 µM (CAKI-1 [7]): -36%
growth at 0.001 µM (CAKI-1 [8]): 108%
growth at 1 µM (SF-268 [9]): 31%
growth at 1 µM (SW-620): -33%
growth at 10 µM (A549 [10]): -86%
growth at 0.001 µM (T47D): 89%
growth at 0.1 µM (UACC-62 [11]): 82%
GI50 (COLO 205): 11 µM
IC50 (COLO 205): 11 µM
TGI (COLO 205): > 100 µM
CC50 (COLO 205): > 100 µM
growth at 0.01 µM (NCI/ADR-RES): 94%
growth at 10 µM (HT-29 [12]): -64%
growth at 0.1 µM (MDA-MB-435): 89%
growth at 0.001 µM (SK-MEL-5): 96%
growth at 10 µM (SNB-19 [13]): -88%
growth at 10 µM (SF-268 [14]): -50%
TGI (K562): inactive
GI50 (K562; K562, 48 h): 1.87 µM
IC50 (K562; K562, 48 h): 1.87 µM
CC50 (K562; K562, 48 h): > 100 µM
growth at 0.01 µM (CAKI-1 [15]): 104%
growth at 10 µM (A498): -77%
growth at 10 µM (NCI-H522): -73%
growth at 10 µM (M14): 100%
growth at 10 µM (OVCAR-8): -84%
